# Source: PubChem BioAssay (several laboratories)
# Compounds with a hit are over-represented: about 3.2% of the library has one in this group of screens.
# DAX1 inh-1: DAX1 (NR0B1) inhibition, primary screen; HEK293T StAR-luciferase reporter, SF-1/DAX-1 repression relief; inhibition, % at 6.8 µM; hit rate 1.1% among 370,000; AID 652010;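 active means inhibition above the mean over all tested compounds plus 3 SD, cut at about 3.6% in these data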;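 further: 0% = DAX-1 cells with DMSO and 100% = cells lacking DAX-1 with DMSO; higher inhibition means more luminescence from relief of DAX-1 repression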
# DAX1 inh-2: inhibits human nuclear receptor DAX1; P51843; HEK293 Gal4-DAX1 luciferase reporter, luminescence; inhibition, % at 6.75 µM; hit rate 0.99% among 340,000; AID 504766;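 active means inhibition above the mean over all tested compounds plus 3 SD, cut at about 4.2% in these data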;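 further: 0% = DAX1-transfected cells with DMSO and 100% = empty-vector control cells with DMSO; inhibition shows as a rise in luminescence from relieved DAX1 repression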
# Target sequence (P51843 207-470 limits assumed): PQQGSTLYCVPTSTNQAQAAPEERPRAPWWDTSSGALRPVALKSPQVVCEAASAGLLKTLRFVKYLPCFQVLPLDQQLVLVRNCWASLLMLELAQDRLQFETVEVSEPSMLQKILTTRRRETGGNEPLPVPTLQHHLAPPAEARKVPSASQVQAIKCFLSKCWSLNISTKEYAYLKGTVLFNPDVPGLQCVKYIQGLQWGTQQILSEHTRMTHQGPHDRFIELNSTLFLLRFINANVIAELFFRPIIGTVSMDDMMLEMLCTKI
# NR2E3 ag-1: agonists of human NR2E3 nuclear receptor; inhibition of corepressor binding, % at 3.98 µM; AID 602229; CHO-S Gal4-NCOR/VP16-NR2E3 two-hybrid, luciferase; hit rate 0.35% among 360,000;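 active means inhibition above the mean of all tested compounds plus 3 SD, cut at about 70% in these data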;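 further: 0% = DMSO with NR2E3 transfected cells and 100% = cells lacking NR2E3 construct; higher means lower luciferase signal from less NR2E3 corepressor binding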
# Target sequence (Q9Y5X4 whole entry, looked up, the tested form may be a part): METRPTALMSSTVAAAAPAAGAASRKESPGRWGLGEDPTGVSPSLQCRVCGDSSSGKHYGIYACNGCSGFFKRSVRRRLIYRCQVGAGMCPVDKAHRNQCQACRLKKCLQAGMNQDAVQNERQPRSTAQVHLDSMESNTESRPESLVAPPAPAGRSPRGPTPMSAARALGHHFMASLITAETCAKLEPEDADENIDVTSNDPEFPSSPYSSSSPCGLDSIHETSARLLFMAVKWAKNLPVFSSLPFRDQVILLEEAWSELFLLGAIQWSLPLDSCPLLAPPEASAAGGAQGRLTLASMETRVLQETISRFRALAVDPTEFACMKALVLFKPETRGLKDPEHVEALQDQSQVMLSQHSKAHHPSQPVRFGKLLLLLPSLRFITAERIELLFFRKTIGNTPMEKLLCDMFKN
# SMARCA2 activ: increases SMARCA2 function in MMTV reporter cells; MG213 cells, MMTV-luciferase reporter, dexamethasone, overnight; activation, % at 9.1 µM; hit rate 1% among 370,000; in the data active means activation above about 7.8%;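 further: 0% = vehicle wells and 100% = reference activator wells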
# NR2E3 ag-2: activates human photoreceptor nuclear receptor NR2E3; inhibition of corepressor binding, % at 4.78 µM; Q9Y5X4; hit rate 0.12% among 320,000; GST-NR2E3/biotin-RetCOR TR-FRET, 1536-well;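 active means percent inhibition above the cutoff of mean plus 3 SD of all tested compounds, set per screening campaign, cut at about 20% in these data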;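 further: 0% = DMSO wells and 100% = biotin wells as full block of FRET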
#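 Test system – NR2E3–RetCOR corepressor complex · Quantity – NR2E3 fusion 1.35 nM · Buffer or medium – Tris pH 7.5 · Incubation – Compound–protein incubation for 5 h at 4 °C · Technique – TR-FRET, Eu(K)-anti-GST donor, streptavidin-D2 acceptor, ex 340, em 617/671 nm · Evaluation – percent inhibition of 671/617 nm emission ratio versus biotin and DMSO controls · Plate – 1536-well format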
# JMJD2C inh: human JMJD2C demethylase inhibition. hit rate 0.069% among 330,000. AID 2099. GST-JMJD2C(1-420) H3K9me3 demethylation, DELFIA europium. inhibition, % at 2.35 µM. Q9H3R0;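 active means more than half of a compound's replicate wells show inhibition beyond 50%, single wells judged on their own value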;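 further: signal counts dimethyl H3K9 product captured on neutravidin plate; 0% = median of DMSO wells and 100% = 0.3 times that DMSO median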
# NR2E3 agonist cf: NR2E3 (human) agonism, confirmation. shares compounds with NR2E3 ag-2. AID 2379. activation (reported as inhibition), % at 3.98 µM. hit rate 39% among 360. cell-free NR2E3 corepressor release, TR-FRET, 5 h; in the data active means activation above about 20%
# PPARg-NCOR2 ctr: PPARg-NCOR2 interaction agonism, NR2E3 counter-screen; AID 504787; hit rate 45% among 360; inhibition, % at 3.98 µM; shares compounds with NR2E3 ag-2; TR-FRET PPARg-NCOR2 coregulator interaction, biochemical; in the data active means inhibition above about 20%;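 further: 0% = DMSO vehicle and 100% = wells without protein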
# Active calls of the source: *; ? = inconclusive; . = no result shown.
SMILES,DAX1 inh-1,DAX1 inh-2,NR2E3 ag-1,SMARCA2 activ,NR2E3 ag-2,JMJD2C inh,NR2E3 agonist cf,PPARg-NCOR2 ctr
COc1ccc(C(=O)NCCNC(=O)c2ccc(OC)cc2)cc1,-0.3,0.4,-3.0,-5.0,0.2,8.8,.,.
C=CCN(CC=C)Cc1c(O)ccc2c1oc(=O)c1ccccc12,-0.3,-0.5,-33.5,-2.4,34.4*,78.6*,13.7,-4.2
O=C(C1=C(O)C(=O)N(CCCN2CCOCC2)C1c1ccccn1)c1cc2ccccc2o1 (stereo not given),1.0,1.3,-7.8,-4.9,34.0*,-0.6,16.2,21.6*
Cc1cccc(-n2c(=S)[nH]c3c(oc4ccccc43)c2=O)c1,0.1,-1.0,-9.3,-2.3,37.0*,-4.2,34.6*,25.0*
COc1ccc(/C=C/c2ccc3c(Br)ccc(O)c3n2)cc1,0.0,0.0,-18.0,-1.8,-0.5,-6.9,.,.
O=C(CCN1C(=O)/C(=C/c2ccccc2)SC1=S)Nc1ccccn1,0.0,0.2,-13.3,-0.6,0.9,12.5,.,.
NC(=O)c1ccc(N=Cc2c(O)ccc3ccccc23)cc1,-0.3,0.3,-19.8,-4.5,2.2,0.1,.,.
Cc1ccc(-n2c(SCC(=O)Nc3ccc4c(c3)OCCO4)nnc2-c2cccnc2)cc1,-0.9,.,.,-3.5,.,.,.,.
O=C(Cn1nc(-c2ccccc2F)ccc1=O)Nc1ccc(S(=O)(=O)N2CCCCCC2)cc1,-0.5,6.6*,-18.1,-3.6,-1.8,10.1,.,.
Cc1ccc(NC(=O)N2CCCc3ccccc32)cc1,3.0,0.8,-33.2,-0.9,7.2,18.0,.,.
O=C(O)c1cc2ccccc2c2cc(Br)ccc12,0.5,0.8,-10.6,0.6,23.4*,2.6,19.0,55.8*
CCOc1ccc(Br)cc1C(=O)Nc1ccc(C(=O)NCC(C)C)cc1,-0.2,-1.2,4.7,-2.1,33.7*,9.4,32.7*,38.0*
O=C(C1=C(O)C(=O)N(CCN2CCOCC2)C1c1cccc(Br)c1)c1cc2ccccc2o1 (stereo not given),0.0,0.4,-20.8,2.0,35.4*,-38.9,51.8*,56.9*
Cc1cccc(-c2nc(=S)c3c(n2Cc2ccco2)CCCC3)c1,-1.5,-2.4,10.3,0.4,27.6*,4.9,4.0,7.5
O=C(NCCCN1CCCC1=O)c1cc2nc(-c3ccco3)cc(C(F)(F)F)n2n1,-0.4,-0.5,-4.5,-0.7,21.9*,-6.5,-9.9,-4.8
Cc1cccc[n+]1C1C(c2ccccc2)C(C#N)=C(C(=C=[N-])C#N)NC1(O)C1CC1 (stereo not given),.,-0.4,-18.5,.,42.8*,5.5,4.9,30.1*
CCCC(=O)N1CCN(c2nc3ccccc3s2)CC1,1.5,0.8,-122.3,4.4,2.2,-2.7,.,.
COc1ccc(NC(=O)C2C(c3ccc4c(c3)OCO4)=Nc3ccccc3N2C(=O)c2cccc(C(F)(F)F)c2)cc1 (stereo not given),2.6,.,.,5.9,.,.,.,.
O=C1C(=O)N(Cc2cccnc2)C(c2cccc(Br)c2)/C1=C(/O)c1ccc2c(c1)OCO2 (stereo not given),1.0,0.3,-4.8,-1.3,46.8*,2.6,27.0*,30.6*
CCn1cc(/C=C/C(=O)c2ccc(O)cc2)c(C)n1,3.2,12.7*,-65.4,7.5,-3.0,-3.8,.,.
C=CCOc1ccc(C2C(C(=O)c3ccc(C)o3)=C(O)C(=O)N2Cc2cccnc2)cc1 (stereo not given),-0.4,1.6,-1.3,1.5,19.6*,-16.5,4.6,4.8
O=c1c2cc3cc(Cl)ccc3nc2ncn1Cc1ccc(Oc2ccccc2)cc1,-0.9,.,.,-3.5,.,.,.,.
COC(=O)[C@]1(Cc2ccccc2)NC=C(C(=O)c2ccc(F)cc2)[C@@H]1c1ccccc1,0.5,.,.,-0.1,.,.,.,.
O=c1[nH]c(Nc2ccccc2)cc2ccccc12,0.2,0.8,0.2,0.7,27.3*,-2.2,-4.8,0.2
O=C1NC[C@H](CCCCN2C[C@H](Cc3ccccc3)N(CC3CCCCC3)C(=O)C2=O)N(CCc2ccc(O)cc2)C1=O,0.4,.,-1.2,-2.9,.,.,.,.
SMILES,DAX1 inh-1,DAX1 inh-2,NR2E3 ag-1,SMARCA2 activ,NR2E3 ag-2,JMJD2C inh,NR2E3 agonist cf,PPARg-NCOR2 ctr
Cc1nc(-c2cccc(NC(=O)C3CCCCC3)c2)cs1,-0.1,0.7,-3.5,0.9,-3.1,4.4,.,.
Cc1cc(Br)ccc1OCCCN1CCC(C(O)(c2ccccc2)c2ccccc2)CC1,0.6,.,.,-4.4,.,.,.,.
CCN(CC(=O)NC(C)C)Cc1nc2c(Br)cc(Br)cc2c(=O)[nH]1,0.1,0.7,-27.4,-2.8,55.4*,9.0,56.2*,47.5*
O=C(C1=C(O)C(=O)N(CCc2ccccc2)C1c1cccnc1)c1ccco1 (stereo not given),0.0,-0.2,-7.6,-2.9,25.4*,-43.2,17.5,23.1*
Cc1cc(C)c(OCC(=O)Nc2ccc3c(c2)OCO3)cc1C,0.9,-0.7,-5.1,1.3,29.4*,-7.6,12.2,18.1
C/C(=N\NC(=O)c1cccc(O)c1)c1cccc(NC(=O)c2ccc(F)cc2)c1,4.3*,2.5,-83.6,3.5,0.0,-1.8,.,.
COCCCN1C(=O)C(O)=C(C(=O)c2ccc(C)o2)C1c1cccc(Br)c1 (stereo not given),-0.5,-0.5,-31.8,-3.8,44.9*,-1.7,20.0*,19.8*
O=C(CCCOc1ccc(Cl)cc1)NC1CCCCC1,-0.2,-1.0,-41.7,-2.9,2.6,15.7,.,.
CCCCCn1c(NC(=O)c2ccco2)c(S(=O)(=O)c2ccc(C)cc2)c2nc3ccccc3nc21,-1.6,1.2,-7.3,-1.7,20.5*,-3.3,9.0,41.7*
Cn1nc(-c2ccc(Cl)cc2)nc2c(=O)n(C)c(=O)nc1-2,.,.,.,.,37.1*,?,32.4*,55.8*
COc1cccc(C(=O)Nc2ccc3ccccc3c2)c1,1.5,-1.5,-140.0,2.2,29.8*,-2.3,2.2,-2.7
O=c1[nH]cnc2c1ncn2C1OC(CO)C(O)C1O (stereo not given),0.1,-0.5,28.4,-1.9,.,.,.,.
CN(C(=O)c1ccc(NC(=O)Cc2ccc(NC(=O)C3CCN(C(=O)C4CCCCC4)CC3)cc2)cc1)C1CC1,0.0,-0.5,-15.2,0.0,19.6*,46.5,-0.1,-6.8
Cc1ccc(-c2cc(N)n(-c3ccccc3)n2)cc1,2.3,1.1,-106.1,4.3,1.2,-2.1,.,.
